{
  "source": "ChEMBL document CHEMBL5647683",
  "about": "(Oncogene, 2008)",
  "key": {"[1]": {"target": "Serine/threonine-protein kinase Nek6 (Homo sapiens) (UniProt Q9HC98)", "sequence (Q9HC98 whole entry)": "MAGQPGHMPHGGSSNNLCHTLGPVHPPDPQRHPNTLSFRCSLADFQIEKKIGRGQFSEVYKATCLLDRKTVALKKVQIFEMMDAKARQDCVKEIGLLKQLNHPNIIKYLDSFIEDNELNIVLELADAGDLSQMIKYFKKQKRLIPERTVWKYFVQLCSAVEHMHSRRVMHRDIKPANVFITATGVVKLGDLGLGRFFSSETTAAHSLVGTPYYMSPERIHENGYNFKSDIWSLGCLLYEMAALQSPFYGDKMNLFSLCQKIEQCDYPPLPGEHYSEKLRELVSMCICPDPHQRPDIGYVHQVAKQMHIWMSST", "assay": "Inhibition of NEK6 (unknown origin) assessed as remaining activity relative to control; values are per cent of control"}, "[2]": {"target": "MAP kinase-activated protein kinase 2 (Homo sapiens) (UniProt P49137)", "sequence (P49137 whole entry, looked up)": "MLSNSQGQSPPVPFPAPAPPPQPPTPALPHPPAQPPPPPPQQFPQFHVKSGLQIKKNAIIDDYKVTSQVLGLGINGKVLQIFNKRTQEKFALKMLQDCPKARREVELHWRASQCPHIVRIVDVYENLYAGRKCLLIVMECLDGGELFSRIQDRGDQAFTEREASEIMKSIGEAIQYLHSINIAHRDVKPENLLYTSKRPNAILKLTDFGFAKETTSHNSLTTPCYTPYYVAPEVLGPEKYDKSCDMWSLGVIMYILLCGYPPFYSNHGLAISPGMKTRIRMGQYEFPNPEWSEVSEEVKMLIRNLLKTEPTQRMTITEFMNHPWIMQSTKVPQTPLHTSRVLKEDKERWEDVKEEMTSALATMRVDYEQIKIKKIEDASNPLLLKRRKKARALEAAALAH", "assay": "Inhibition of MAPKAP-K2 (unknown origin) assessed as remaining activity relative to control; values are per cent of control"}, "[3]": {"assay": "AUC(0-24hrs) in human FaDu cells xenografted athymic NMRI-nu/nu female mouse at 20 mg/kg, po administered daily for 25 days by LC-MS-MS method", "type": "ADME, organism-based", "details": "in vivo, time 25 day"}, "[4]": {"target": "[Pyruvate dehydrogenase (acetyl-transferring)] kinase isozyme 1, mitochondrial (Homo sapiens) (UniProt Q15118)", "assay": "Inhibition of PDK1 (unknown origin) assessed as remaining activity relative to control; values are per cent of control"}, "Mus musculus [5]": {"system": "Mus musculus", "assay": "Antitumor activity against EGFR L858R/T790M mutant driven lung cancer mouse model assessed as histological change in lung structure at 20 mg/kg, po administered daily for 2 weeks in the presence of rapamycin by IHC staining based analysis", "type": "functional, organism-based"}, "[6]": {"target": "Tyrosine-protein kinase CSK (Homo sapiens) (UniProt P41240)", "sequence (P41240 2-450 limits assumed)": "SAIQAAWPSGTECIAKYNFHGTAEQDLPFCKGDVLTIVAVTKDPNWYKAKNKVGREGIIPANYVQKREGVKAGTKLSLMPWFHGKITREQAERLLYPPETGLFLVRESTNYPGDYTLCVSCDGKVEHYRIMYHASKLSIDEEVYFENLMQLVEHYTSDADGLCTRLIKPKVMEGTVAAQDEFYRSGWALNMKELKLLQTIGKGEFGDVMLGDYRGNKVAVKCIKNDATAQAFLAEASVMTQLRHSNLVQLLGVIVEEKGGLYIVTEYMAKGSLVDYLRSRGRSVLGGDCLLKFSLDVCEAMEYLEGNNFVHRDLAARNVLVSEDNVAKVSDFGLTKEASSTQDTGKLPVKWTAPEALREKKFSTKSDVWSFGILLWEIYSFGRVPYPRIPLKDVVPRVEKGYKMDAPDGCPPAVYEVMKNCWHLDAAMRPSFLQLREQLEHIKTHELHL", "assay": "Inhibition of CSK (unknown origin) assessed as remaining activity relative to control; values are per cent of control"}, "[7]": {"assay": "AUC(0-24hrs) in human SK-OV-3 cells xenografted athymic NMRI-nu/nu female mouse at 20 mg/kg, po administered daily for 25 days by LC-MS-MS method", "type": "ADME, organism-based", "details": "in vivo, time 25 day"}, "Homo sapiens [8]": {"species_on_record": "Homo sapiens", "assay": "Inhibition of AMPK (unknown origin) assessed as remaining activity relative to control; values are per cent of control"}, "[9]": {"assay": "Inhibition of human EGFR L747_P753del7insS-T790M mutant expressed in mouse BaF3 cells assessed as reduction in cell survival incubated for 48 hrs by WST assay"}, "[10]": {"target": "RAC-alpha serine/threonine-protein kinase (Homo sapiens) (UniProt P31749)", "sequence (P31749 whole entry)": "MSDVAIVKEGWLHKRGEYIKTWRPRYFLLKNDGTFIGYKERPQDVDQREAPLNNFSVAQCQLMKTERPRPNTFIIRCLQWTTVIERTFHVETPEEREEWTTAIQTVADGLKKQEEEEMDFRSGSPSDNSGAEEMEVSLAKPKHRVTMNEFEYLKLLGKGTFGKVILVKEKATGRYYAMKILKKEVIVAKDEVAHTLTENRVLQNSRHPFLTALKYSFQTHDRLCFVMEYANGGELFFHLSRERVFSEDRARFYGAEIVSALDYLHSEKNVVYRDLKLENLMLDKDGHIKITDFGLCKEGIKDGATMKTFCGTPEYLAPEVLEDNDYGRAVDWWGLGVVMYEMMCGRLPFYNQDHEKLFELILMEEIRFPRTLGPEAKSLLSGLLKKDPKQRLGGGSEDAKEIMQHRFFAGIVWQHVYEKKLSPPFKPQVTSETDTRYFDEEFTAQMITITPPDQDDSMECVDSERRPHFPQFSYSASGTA", "assay": "Inhibition of PKBalpha (unknown origin) assessed as remaining activity relative to control; values are per cent of control"}, "Mus musculus [11]": {"system": "Mus musculus", "assay": "Antitumor activity against EGFR L858R/T790M mutant driven lung cancer mouse model assessed as reduction in numbers of tumor foci at 20 mg/kg, po administered daily for 2 weeks by IHC staining based analysis", "type": "functional, organism-based"}, "A-431": {"system": "A-431", "assay": "Antitumor activity against human A-431 cells xenografted athymic NMRI-nu/nu female mouse as reduction in tumor volume at 20 mg/kg, po administered daily for 25 days relative to control", "type": "functional", "details": "time 25 day", "in_short": "(§1)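 Female athymic NMRI-nu/nu mice (5–6 weeks, 21–31 g) given 1–5×10⁶ cells into the right flank; MDA-MB-453 tumors started from fresh 2×2×2 mm fragments. At 40–130 mm³, tumors were randomized to weight-based daily oral gavage (10 ml/kg; 1.8% HP-β-CD, 5% acetic acid (10%), 0.5% Natrosol) or vehicle. Caliper measurement 3×/week, volume π/6×L×W². Expressed as cumulative treated/control volume ratio; one-way ANOVA with Dunnett's test.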"}, "[12]": {"target": "MAP kinase-activated protein kinase 5 (Homo sapiens) (UniProt Q8IW41)", "sequence (Q8IW41 whole entry)": "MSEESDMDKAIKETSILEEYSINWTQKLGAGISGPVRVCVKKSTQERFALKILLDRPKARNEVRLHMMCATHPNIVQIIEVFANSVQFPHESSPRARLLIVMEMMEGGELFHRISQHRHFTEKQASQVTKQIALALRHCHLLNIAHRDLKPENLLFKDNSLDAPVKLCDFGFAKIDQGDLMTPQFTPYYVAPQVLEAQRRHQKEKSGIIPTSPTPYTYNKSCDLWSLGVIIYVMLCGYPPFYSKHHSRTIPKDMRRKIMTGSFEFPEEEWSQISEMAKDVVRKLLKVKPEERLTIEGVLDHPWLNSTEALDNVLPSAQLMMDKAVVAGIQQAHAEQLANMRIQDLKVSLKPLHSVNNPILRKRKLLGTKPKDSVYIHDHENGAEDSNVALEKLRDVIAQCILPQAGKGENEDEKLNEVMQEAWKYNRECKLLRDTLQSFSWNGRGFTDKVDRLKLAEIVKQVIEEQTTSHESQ", "assay": "Inhibition of PRAK (unknown origin) assessed as remaining activity relative to control; values are per cent of control"}, "NIH3T3": {"system": "NIH3T3", "assay": "Inhibition of colony formation in EGFR mutant L858R expressing mouse NIH3T3 cells assessed as number of colonies at 1 to 10000 nM incubated for 2 week by soft agar assay", "type": "functional, cell-based", "details": "dose 1-10000 nM, time 2.0 weeks", "in_short": "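NIH-3T3 cells expressing wild-type or mutant EGFR suspended in top agar (DMEM, 10% calf serum, 0.4% agar) over 0.5% agar bottom layer; drug added to top layer; wild-type cells supplemented with 100 ng/ml EGF. Triplicate plating, 2-week incubation; colonies counted from 10 fields photographed at ×4; values normalized to untreated.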"}, "Mus musculus [13]": {"system": "Mus musculus", "assay": "Antitumor activity against EGFR L858R/T790M mutant driven lung cancer mouse model assessed as increase in tissue space at 20 mg/kg, po administered daily for 2 weeks by IHC staining based analysis", "type": "functional, organism-based"}, "[14]": {"target": "Serine/threonine-protein kinase Nek2 (Homo sapiens) (UniProt P51955)", "sequence (P51955 whole entry)": "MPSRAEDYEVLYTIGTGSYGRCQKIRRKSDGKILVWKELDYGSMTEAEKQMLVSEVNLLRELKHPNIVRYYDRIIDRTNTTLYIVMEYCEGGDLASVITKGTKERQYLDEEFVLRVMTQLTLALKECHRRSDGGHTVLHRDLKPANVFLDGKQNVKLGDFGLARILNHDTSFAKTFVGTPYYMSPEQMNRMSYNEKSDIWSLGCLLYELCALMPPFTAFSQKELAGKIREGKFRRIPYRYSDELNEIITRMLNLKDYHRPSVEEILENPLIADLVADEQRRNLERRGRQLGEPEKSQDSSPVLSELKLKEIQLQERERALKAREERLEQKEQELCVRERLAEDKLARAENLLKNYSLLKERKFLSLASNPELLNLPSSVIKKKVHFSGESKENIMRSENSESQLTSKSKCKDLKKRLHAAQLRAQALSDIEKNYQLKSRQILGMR", "assay": "Inhibition of NEK2A (unknown origin) assessed as remaining activity relative to control; values are per cent of control"}, "[15]": {"target": "Serine/threonine-protein kinase Sgk1 (Homo sapiens) (UniProt O00141)", "sequence (O00141 whole entry)": "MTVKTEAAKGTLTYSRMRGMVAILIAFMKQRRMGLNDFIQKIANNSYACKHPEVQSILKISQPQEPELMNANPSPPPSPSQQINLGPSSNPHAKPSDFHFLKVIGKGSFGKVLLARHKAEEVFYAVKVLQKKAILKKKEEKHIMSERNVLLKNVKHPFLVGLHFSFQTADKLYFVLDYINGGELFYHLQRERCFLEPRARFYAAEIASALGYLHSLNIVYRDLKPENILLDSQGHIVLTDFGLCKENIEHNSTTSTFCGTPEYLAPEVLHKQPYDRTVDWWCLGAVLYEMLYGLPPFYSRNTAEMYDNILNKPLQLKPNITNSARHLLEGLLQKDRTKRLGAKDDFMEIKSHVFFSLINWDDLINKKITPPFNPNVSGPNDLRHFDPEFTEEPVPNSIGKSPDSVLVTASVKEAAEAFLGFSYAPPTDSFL", "assay": "Inhibition of SGK (unknown origin) assessed as remaining activity relative to control; values are per cent of control"}, "[16]": {"target": "Mitogen-activated protein kinase 8 (Homo sapiens) (UniProt P45983)", "sequence (P45983 whole entry)": "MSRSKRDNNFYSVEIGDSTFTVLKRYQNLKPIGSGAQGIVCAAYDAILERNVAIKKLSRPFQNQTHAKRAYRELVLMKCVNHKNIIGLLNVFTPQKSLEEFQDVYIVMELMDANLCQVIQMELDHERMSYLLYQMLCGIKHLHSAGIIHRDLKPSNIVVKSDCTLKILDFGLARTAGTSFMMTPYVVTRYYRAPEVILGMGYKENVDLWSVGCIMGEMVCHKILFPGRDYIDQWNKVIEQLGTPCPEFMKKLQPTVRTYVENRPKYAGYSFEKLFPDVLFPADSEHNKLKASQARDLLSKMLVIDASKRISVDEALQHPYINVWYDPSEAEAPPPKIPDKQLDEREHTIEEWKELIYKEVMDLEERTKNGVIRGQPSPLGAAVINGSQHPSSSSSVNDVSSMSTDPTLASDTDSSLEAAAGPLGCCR", "assay": "Inhibition of JNK1 (unknown origin) assessed as remaining activity relative to control; values are per cent of control"}, "Homo sapiens [17]": {"species_on_record": "Homo sapiens", "assay": "Inhibition of PI3K (unknown origin) assessed as remaining activity relative to control; values are per cent of control"}, "NCI-N87": {"system": "NCI-N87", "assay": "Antitumor activity against human NCI-N87 cells xenografted athymic NMRI-nu/nu female mouse as reduction in tumor volume at 20 mg/kg, po administered daily for 25 days relative to control", "type": "functional", "details": "time 25 day", "in_short": "as §1"}, "[18]": {"target": "cAMP-dependent protein kinase (PKA) (Homo sapiens) (UniProt P22694+P17612+P22612)", "assay": "Inhibition of PKA (unknown origin) assessed as remaining activity relative to control; values are per cent of control"}, "[19]": {"assay": "Cmax in human NCI-N87 cells xenografted athymic NMRI-nu/nu female mouse at 20 mg/kg, po administered daily for 25 days by LC-MS-MS method", "type": "ADME, organism-based", "details": "in vivo, time 25 day"}, "Mus musculus [20]": {"system": "Mus musculus", "assay": "Antitumor activity against EGFR L858R/T790M mutant driven lung cancer mouse model assessed as increase in fibrosis inside tumor nodules at 20 mg/kg, po administered daily for 2 weeks by IHC staining based analysis", "type": "functional, organism-based"}, "MDA-MB-453": {"system": "MDA-MB-453", "assay": "Antitumor activity against human MDA-MB-453 cells xenografted athymic NMRI-nu/nu female mouse as reduction in tumor volume at 20 mg/kg, po administered daily for 25 days relative to control", "type": "functional", "details": "time 25 day", "in_short": "as §1"}, "Mus musculus [21]": {"system": "Mus musculus", "assay": "Antitumor activity against EGFR L858R/T790M mutant driven lung cancer mouse model assessed as reduction in HER3 phosphorylation at 20 mg/kg, po measured after 48 hrs by immunohistochemical staining", "type": "functional, organism-based", "in_short": "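Doxycycline-maintained L858R/T790M EGFR bitransgenic mice, three per group, received 20 mg/kg by gavage, alone or with 2 mg/kg intraperitoneal rapamycin, three times at 24 h intervals. Mice were killed 1 h after the last dose, about 48 h from the start. Lung sections immunostained for phosphorylated receptors; littermates served as controls.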"}},
  "note": "Activity calls are given as the source filed them. The calls are words filed in the database; no cut-off is given here.",
  "data": [
    {"smiles": "CN(C)C/C=C/C(=O)Nc1cc2c(Nc3ccc(F)c(Cl)c3)ncnc2cc1O[C@H]1CCOC1", "note": "[AFATINIB]", "values": [
      {"measurement": "residual activity", "setting": "[1]", "value": 95, "unit": "%"},
      {"measurement": "residual activity", "setting": "[2]", "value": 88, "unit": "%"},
      {"measurement": "AUC at 600 h", "setting": "[3]", "value": 1.23, "unit": "µM·h"},
      {"measurement": "residual activity", "setting": "[4]", "value": 103, "unit": "%"},
      {"measurement": "Activity", "setting": "Mus musculus [5]", "value": "inactive"},
      {"measurement": "residual activity", "setting": "[6]", "value": 46, "unit": "%"},
      {"measurement": "AUC at 600 h", "setting": "[7]", "value": 2.16, "unit": "µM·h"},
      {"measurement": "residual activity", "setting": "Homo sapiens [8]", "value": 75, "unit": "%"},
      {"measurement": "IC50", "setting": "[9]", "value": 49, "unit": "nM"},
      {"measurement": "residual activity", "setting": "[10]", "value": 70, "unit": "%"},
      {"measurement": "Activity", "setting": "Mus musculus [11]", "value": "Active"},
      {"measurement": "T/C", "setting": "A-431", "value": 2, "unit": "%"},
      {"measurement": "residual activity", "setting": "[12]", "value": 83, "unit": "%"},
      {"measurement": "inhibition", "setting": "NIH3T3", "value": "Active"},
      {"measurement": "Activity", "setting": "Mus musculus [13]", "value": "Active"},
      {"measurement": "residual activity", "setting": "[14]", "value": 94, "unit": "%"},
      {"measurement": "residual activity", "setting": "[15]", "value": 72, "unit": "%"},
      {"measurement": "residual activity", "setting": "[16]", "value": 87, "unit": "%"},
      {"measurement": "residual activity", "setting": "Homo sapiens [17]", "value": 109, "unit": "%"},
      {"measurement": "T/C", "setting": "NCI-N87", "value": 4, "unit": "%"},
      {"measurement": "residual activity", "setting": "[18]", "value": 82, "unit": "%"},
      {"measurement": "Cmax", "setting": "[19]", "value": 80, "unit": "nM"},
      {"measurement": "Activity", "setting": "Mus musculus [20]", "value": "Active"},
      {"measurement": "T/C", "setting": "MDA-MB-453", "value": 3, "unit": "%"},
      {"measurement": "Activity", "setting": "Mus musculus [21]", "value": "Active"}
    ]}
  ]
}
